Source: ChEMBL document CHEMBL1833814 (Bioorg Med Chem Lett, 2011)

Target: Fatty acid synthase (Homo sapiens, UniProt P49327)
Assay: Inhibition of human FAS assessed as synthesis of long chain fatty acids from malonyl CoA after 60 mins by fluorescence assay
In short: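 FAS enzyme prepared from HeLa cells, in enzyme buffer (20 mM K phosphate, 1 mM EDTA, 1 mM DTT, 5% glycerol, pH 7.4). It was preincubated 60 min at 37 °C with compound (0.1% DMSO), 326 µM NADPH and 60 µM acetyl CoA in 100 mM K phosphate, 1 mM EDTA, 1 mM DTT, pH 7.0. The reaction was started with 200 µM malonyl CoA. NADPH consumption was read at 340 nm over 10 min, and the slope (Vmax) was taken.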

Fatty acid synthase, sequence (P49327 whole entry): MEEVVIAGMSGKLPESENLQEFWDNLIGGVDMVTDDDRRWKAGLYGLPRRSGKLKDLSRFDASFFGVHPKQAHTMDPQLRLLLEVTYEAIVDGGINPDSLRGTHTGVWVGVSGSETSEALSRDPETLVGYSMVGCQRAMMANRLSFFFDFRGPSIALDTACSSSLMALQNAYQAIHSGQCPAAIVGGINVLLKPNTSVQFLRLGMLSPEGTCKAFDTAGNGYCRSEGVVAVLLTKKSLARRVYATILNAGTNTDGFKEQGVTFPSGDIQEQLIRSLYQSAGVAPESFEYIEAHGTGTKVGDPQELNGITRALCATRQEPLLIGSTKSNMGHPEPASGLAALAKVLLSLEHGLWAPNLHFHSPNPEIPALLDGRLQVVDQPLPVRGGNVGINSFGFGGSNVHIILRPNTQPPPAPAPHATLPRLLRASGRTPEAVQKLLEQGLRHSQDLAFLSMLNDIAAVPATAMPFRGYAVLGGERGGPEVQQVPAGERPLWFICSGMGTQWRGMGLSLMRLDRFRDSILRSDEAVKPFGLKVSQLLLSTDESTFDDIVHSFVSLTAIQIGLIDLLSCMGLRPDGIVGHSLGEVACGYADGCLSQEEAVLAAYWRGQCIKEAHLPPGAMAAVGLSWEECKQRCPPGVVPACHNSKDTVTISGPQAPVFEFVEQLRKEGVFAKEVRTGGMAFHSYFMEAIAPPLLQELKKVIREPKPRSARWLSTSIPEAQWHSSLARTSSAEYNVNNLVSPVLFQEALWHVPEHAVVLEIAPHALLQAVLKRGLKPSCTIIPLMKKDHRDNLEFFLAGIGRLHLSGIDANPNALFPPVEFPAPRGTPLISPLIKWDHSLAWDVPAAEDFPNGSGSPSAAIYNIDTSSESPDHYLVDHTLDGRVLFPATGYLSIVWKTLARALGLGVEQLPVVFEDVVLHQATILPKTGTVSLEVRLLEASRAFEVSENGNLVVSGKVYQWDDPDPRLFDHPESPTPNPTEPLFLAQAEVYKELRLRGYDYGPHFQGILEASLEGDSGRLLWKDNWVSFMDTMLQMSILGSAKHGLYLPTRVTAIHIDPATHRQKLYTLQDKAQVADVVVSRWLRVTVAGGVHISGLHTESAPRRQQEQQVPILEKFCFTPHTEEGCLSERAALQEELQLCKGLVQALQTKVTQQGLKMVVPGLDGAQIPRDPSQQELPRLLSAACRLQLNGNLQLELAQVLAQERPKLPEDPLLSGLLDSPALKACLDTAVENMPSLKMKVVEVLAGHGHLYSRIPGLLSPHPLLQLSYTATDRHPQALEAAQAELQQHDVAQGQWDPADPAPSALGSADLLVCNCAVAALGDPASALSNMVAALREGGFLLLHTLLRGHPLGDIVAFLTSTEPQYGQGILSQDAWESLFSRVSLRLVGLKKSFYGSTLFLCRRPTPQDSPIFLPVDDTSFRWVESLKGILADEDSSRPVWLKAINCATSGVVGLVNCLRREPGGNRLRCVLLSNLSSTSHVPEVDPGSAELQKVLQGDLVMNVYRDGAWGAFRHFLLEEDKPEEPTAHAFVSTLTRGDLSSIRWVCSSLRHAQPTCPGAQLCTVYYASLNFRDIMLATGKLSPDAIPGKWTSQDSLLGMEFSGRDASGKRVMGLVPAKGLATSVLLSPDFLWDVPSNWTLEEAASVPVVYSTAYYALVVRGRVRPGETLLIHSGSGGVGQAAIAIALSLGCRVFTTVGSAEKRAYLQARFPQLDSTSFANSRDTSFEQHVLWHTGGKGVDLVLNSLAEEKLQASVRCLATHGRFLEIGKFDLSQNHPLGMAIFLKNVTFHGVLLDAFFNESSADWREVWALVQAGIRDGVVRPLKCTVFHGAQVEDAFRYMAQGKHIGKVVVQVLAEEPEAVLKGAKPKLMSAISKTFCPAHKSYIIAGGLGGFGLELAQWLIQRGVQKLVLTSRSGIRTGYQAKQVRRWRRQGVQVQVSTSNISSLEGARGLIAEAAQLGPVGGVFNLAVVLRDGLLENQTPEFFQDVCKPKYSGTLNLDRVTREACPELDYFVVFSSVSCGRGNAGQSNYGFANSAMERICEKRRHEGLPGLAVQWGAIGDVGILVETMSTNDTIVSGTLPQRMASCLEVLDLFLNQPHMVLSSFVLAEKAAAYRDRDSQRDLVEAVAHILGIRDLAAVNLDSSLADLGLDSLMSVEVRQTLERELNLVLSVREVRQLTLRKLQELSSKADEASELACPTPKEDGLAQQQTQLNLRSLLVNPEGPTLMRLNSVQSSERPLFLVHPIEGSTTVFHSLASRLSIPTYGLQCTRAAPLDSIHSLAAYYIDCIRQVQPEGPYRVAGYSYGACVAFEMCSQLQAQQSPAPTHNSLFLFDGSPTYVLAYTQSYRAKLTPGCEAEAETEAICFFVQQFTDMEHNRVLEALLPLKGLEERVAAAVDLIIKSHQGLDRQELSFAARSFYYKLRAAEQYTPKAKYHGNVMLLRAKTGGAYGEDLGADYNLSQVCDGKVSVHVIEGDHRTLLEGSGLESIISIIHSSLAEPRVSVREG

Compound	IC50
CN(C)CCCCCC(=O)N[C@H]1CC[C@@H](C(=O)N(C)c2ccc(-c3ccccc3)cc2)C1	2000 nM
CC(=O)N[C@@H]1CC[C@H](C(=O)N(C)c2ccc(-c3ccccc3)cc2)C1	> 10000 nM
CCNC(=O)N[C@H]1CC[C@@H](C(=O)N(C)c2ccc(-c3nc4ccccc4o3)cc2)C1	530 nM
CN(C)CCCCCC(=O)N[C@H]1CC[C@@H](C(=O)N(C)c2ccc(-c3nc4ccccc4n3C)cc2)C1	2400 nM
CC(=O)N[C@H]1CC[C@@H](C(=O)N(C)c2ccc(-c3nc4ccccc4o3)cc2)C1	200 nM
CCCC(=O)N[C@H]1CC[C@@H](C(=O)N(C)c2ccc(-c3nc4ccccc4o3)cc2)C1	420 nM
CCC(=O)N[C@@H]1CC[C@H](C(=O)N(C)c2ccc(-c3nc4ccccc4o3)cc2)C1 [BI 99990]	> 3000 nM
CCC(=O)N[C@H]1CC[C@@H](C(=O)N(C)c2ccc(-c3cn4ccccc4n3)cc2)C1	290 nM

The remaining lines, values ahead:

IC50	Compound
420 nM	CC(C)C(=O)N[C@H]1CC[C@@H](C(=O)N(C)c2ccc(-c3ccccc3)cc2)C1
1300 nM	CC(=O)N[C@H]1CC[C@@H](C(=O)N(C)c2ccc(-c3nc4ccccc4[nH]3)cc2)C1
190 nM	CCC(=O)N[C@H]1CC[C@@H](C(=O)N(C)c2ccc(-c3nc4ccccc4[nH]3)cc2)C1
1500 nM	CC(C)C(=O)N[C@H]1CC[C@@H](C(=O)N(C)c2ccc(-c3nc4ccccc4[nH]3)cc2)C1
400 nM	CCNC(=O)N[C@H]1CC[C@@H](C(=O)N(C)c2ccc(-c3nc4ccccc4[nH]3)cc2)C1
